From ChEMBL document CHEMBL3612059, “Synthesis of 1,2-benzisoxazole tethered 1,2,3-triazoles that exhibit anticancer activity in acute myeloid leukemia cell lines by inhibiting histone deacetylases, and inducing p21 and tubulin acetylation” (Bioorg Med Chem, 2015) come the findings set out here.

Each structure is given as a SMILES string. Active and inactive are the calls of the source. No cut-off for these calls is given here.

The IC50 is the point on the concentration scale where inhibition reaches its midpoint.

In assay [1] the test system is MOLM-14. The experiment in a line: Induction of apoptosis in human MOLM14 cells assessed as early apoptotic cells at 5 uM after 72 hrs by Annexin V-FITC/propidium iodide staining-based flow cytometric analysis (reference value: 7%). Format: functional. In a few lines:
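100,000 cells per well treated with 2.5, 5.0 or 10 μM for 72 h. Washed in ice-cold Ca/Mg-free PBS, resuspended in 100 μl binding buffer, stained with 5 μl PI plus 3 μl annexin V-FITC for 15 min in the dark, then read immediately by flow cytometry. Quadrants scored as live, early apoptotic, late apoptotic and necrotic.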
For orientation: Flow cytometry measures light scatter and fluorescence of single cells or particles in a stream.

Assay [2] has as its system MV4-11. The experiment in a line: Induction of apoptosis in human MV4-11 cells assessed as necrotic cells at 10 uM after 72 hrs by Annexin V-FITC/propidium iodide staining-based flow cytometric analysis relative to control. Format: functional. Summed up: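 MV4-11 cells (RPMI, 10 % FBS, 37 °C, 5 % CO2), 100,000 per well, exposed to PTB at 2.5, 5.0 or 10 μM for 72 h. Washed in ice-cold Ca/Mg-free PBS, stained with annexin V-FITC and PI in 1X binding buffer for 15 min in the dark, then read at once by flow cytometry. Necrotic cells are the annexin-negative/PI-positive quadrant.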

Assay [3] in a line: Inhibition of cyclin D protein expression in human MOLM13 cells by Western blot analysis. In kind it is functional, cell-based. The note with it: MOLM-13. Background: Immunoblotting shows a protein as a band on a membrane.
In assay [4] the test system is MV4-11. The experiment in a line: Cytotoxicity against human MV4-11 cells assessed as cell viability after 72 hrs by MTT assay. In kind it is functional, cell-based. To be noted: MV4-11, 72 h. In a few lines:
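MV4-11 cells, 8,000/well, exposed for 72 h to […]. MTT added to 0.5 mg/ml final for 3 h at 37 °C, SDS-HCl solubilization, A570 read. Percent inhibition normalized to diluent controls. Three independent experiments in quadruplicate, mean ± SD.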
In general terms: Tetrazolium assays rely on reduction of a dye to a coloured formazan, in cell work by metabolically active cells.

The test system of assay [5] is MV4-11. Kind of assay: Cytotoxicity against human MV4-11 cells assessed as cell viability measured at 96 hrs by MTT assay. Format: functional, cell-based. To be noted: MV4-11, 96 h. Summed up:
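AML cells kept in RPMI with 10 % FBS and 1 % penicillin-streptomycin at 37 °C, 5 % CO₂, mycoplasma-screened. Seeded at 8,000 cells/well across a range of concentrations and read at several times up to 96 h. MTT added to 0.5 mg/ml final for 3 h at 37 °C, formazan dissolved in SDS-HCl, absorbance read at 570 nm. IC50 taken from the dose-response curves.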

In assay [6] the test system is MOLM-14. Kind of assay: Cell cycle arrest in human MOLM14 cells assessed as accumulation at G2/M phase after 72 hrs by propidium iodide staining-based flow cytometric analysis. In kind it is functional. In a few lines:
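Cells in RPMI with 10 % FBS at 37 °C, 5 % CO₂; treated up to 72 h, washed in cold PBS, fixed in -20 °C-precooled 70 % ethanol at 4 °C. Stained with 50 µg/ml PI, 1 % Triton X-100 and 20 µg/ml RNase A in PBS, 30 min, 37 °C, dark. Cell-cycle phases read by flow cytometry; three independent experiments, mean ± SD.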

For assay [7], the system named is MOLM-13 (Homo sapiens). The experiment in a line: Cell cycle arrest in human MOLM13 cells assessed as decrease in cells level at G1 phase after 72 hrs by propidium iodide staining-based flow cytometric analysis.
The subject of assay [8] is MOLM-13 (Homo sapiens). Kind of assay: Induction of apoptosis in human MOLM13 cells assessed as necrotic cells at 5 uM after 72 hrs by Annexin V-FITC/propidium iodide staining-based flow cytometric analysis (reference value: 3%).

Consider `c1ccc(Oc2ccc(-c3cn(-c4noc5ccccc45)nn3)cc2)cc1`, for which the values for the Activity in the assay on MOLM-14 [1], with MV4-11 [2] and with MOLM-13 (Homo sapiens) [8] were 17%, 5% and 18%, respectively. The inhibition entry in assay [3] is “Dose-dependent effect”. Further, the 50% inhibitory concentration (IC50) in the assay on MV4-11 [4] came out at 2000 nM; with MV4-11 [5] it was 2500 nM. For the same molecule, the outcome in the assay with MOLM-14 [6] and in the assay with MOLM-13 (Homo sapiens) [7] was Active.
